Measurements collected from several papers.
Compare with care: the assays were run in different laboratories.
Target: Mitogen-activated protein kinase 13 (MAPK13, Homo sapiens, UniProt O15264)
One construct used (O15264 1-365): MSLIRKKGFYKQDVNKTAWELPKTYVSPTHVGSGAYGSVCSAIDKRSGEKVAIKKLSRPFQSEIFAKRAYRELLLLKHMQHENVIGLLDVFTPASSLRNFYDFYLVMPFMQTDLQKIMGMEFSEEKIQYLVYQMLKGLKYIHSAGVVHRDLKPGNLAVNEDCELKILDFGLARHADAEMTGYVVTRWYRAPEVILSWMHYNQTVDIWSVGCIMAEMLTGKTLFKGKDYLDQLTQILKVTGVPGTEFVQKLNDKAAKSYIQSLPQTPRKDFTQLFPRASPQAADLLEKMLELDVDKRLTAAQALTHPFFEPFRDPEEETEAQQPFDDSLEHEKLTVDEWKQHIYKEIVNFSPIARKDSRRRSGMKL

CC(C)(C)c1nc2c(s1)c1nc(N)ncc1c1ccc(NS(=O)(=O)c3c(F)cccc3F)c(F)c12 — remaining activity (enzyme activity; inhibitor; radiometric; 1 µM): 91%
Cc1ccc(Nc2nccc(N(C)c3ccc4c(C)n(C)nc4c3)n2)cc1S(N)(=O)=O — inhibition (enzyme activity; inhibitor; 10 µM): 0%
O=C(O)c1cc(-c2ccc(C3CCNCC3)cc2)c2ccc(-c3ccc(C(F)(F)F)cc3)cc2c1 — remaining binding (cell-free assay; competition with immobilised ligand; 1 µM): 97%
O=C(Nc1cnn(-c2csc(C(=O)NC3COC3)c2)c1)Nc1c(F)cccc1Cl — remaining activity (enzyme activity; inhibitor; 5 µM): 98.4%
CC1(C)NC(=O)c2[nH]c3c(Cl)c(Cl)ccc3c2C1C#N (stereo not drawn) — ΔTm (thermal stability; DSF; 10 µM): 0.9 °C
COc1cc(Cl)c(C(=O)N[C@@H](CN[C@H]2CC[C@@H](N)CC2)Cc2ccc(C#N)cc2)cc1-c1ccc(CN[C@H](C)c2ccc(C)cc2)o1 — remaining activity (enzyme activity; inhibitor; 1 µM): 101%
CN(C)C1CCN(CC#Cc2nn(C3CCCC3)c3nc(NCc4ccccc4)ncc23)C1 (stereo not drawn) — inhibition (enzyme activity; inhibitor; FRET; 1 µM): 0%
CCN(CC)c1ccc(C2=NNC(=O)CC2C)cc1[N+](=O)[O-] (stereo not drawn) — remaining activity (enzyme activity; inhibitor; 10 µM): 97%
Cn1c(=O)n(-c2ccc(C(C)(C)C#N)cc2)c2c3cc(-c4cnc5ccccc5c4)ccc3ncc21 — remaining activity (enzyme activity; inhibitor; 10 µM): 100%
O=C(Nc1cnn(-c2csc(C(=O)NC3COC3)c2)c1)Nc1ccccc1Cl — remaining activity (enzyme activity; inhibitor; 5 µM): 122%
CN1CCC2(CC1)NC(=O)c1c(c3ccc(Cl)c(Cl)c3n1C)C2C#N (racemic) — ΔTm (thermal stability; DSF; 10 µM): 0.4 °C
COc1cc2ncnc(Nc3ccc(Oc4ccccc4)c(C)c3C)c2cc1OC — inhibition (enzyme activity; inhibitor; 1 µM): 2%
Cc1cc(NC(=O)c2cccc3cc(-c4cccc5[nH]nc(N)c45)ccc23)ccc1F — activity vs control (enzyme activity; inhibitor; 0.1 µM): 101%
CNCc1ccccc1-c1csc([C@H](C)Nc2nc(C)nc3cc(OC)c(OC)cc23)c1 — remaining binding (cell-free assay; competition with immobilised ligand; 1 µM): 100%
COc1cc2c(Nc3ccc(Br)cc3F)ncnc2cc1OCC1CCN(C)CC1 — remaining signal (cell-free assay; 0.5 µM): 95.5%
Nc1nc(NC2CCCCC2)sc1C(=O)c1ccccc1 — remaining activity (enzyme activity; inhibitor; 10 µM): 67%
O=C(O)[C@@H]1[C@@H](Cn2nnc3ccccc3c2=O)CC[C@H]1C(=O)c1ccc(OCCC2CCOCC2)cc1 — remaining binding (cell-free assay; competition with immobilised ligand; 1 µM): 94%
CC/C(=N\NC(=O)NCc1cccc(O)c1)c1ccc(O)c(C)c1O — inhibition (enzyme activity; inhibitor; 0.1 µM): -2.6%
CC1=C(C#N)[C@@H](c2ccc3[nH]nc(C)c3c2)C(C#N)=C(c2ccc(Cl)cc2)N1 — remaining binding (cell-free assay; competition with immobilised ligand; 1 µM): 100%
COc1cc(Nc2cnc(C#N)c(O[C@H](C)CN(C)C)n2)ncc1-c1cnn(C)c1 — remaining activity (enzyme activity; inhibitor; radiometric; 1 µM): 87%
Cn1c2c(Cl)c(Cl)ccc2c2cc(N)[nH]c(=O)c21 — ΔTm (thermal stability; DSF; 10 µM): 0.5 °C
Cc1nc(Cc2cccc(C(F)(F)F)c2)sc1-c1ccc(C(N)=O)nc1 — remaining binding (cell-free assay; competition with immobilised ligand; 1 µM): 99%
CNC(=O)c1cc2c(Oc3ccc(NC(=O)C4(C(=O)Nc5ccc(F)cc5)CC4)cc3)ccnc2cc1OC — inhibition (enzyme activity; inhibitor; radiometric; 1 µM): 83%
O=C(Nc1cccnn1)N1CCC(=Cc2cccc(Oc3ccc(C(F)(F)F)cn3)c2)CC1 — remaining binding (cell-free assay; competition with immobilised ligand; 1 µM): 86%
CCCS(=O)(=O)Nc1ccc(F)c(C(=O)c2c[nH]c3ncc(-c4ccc(Cl)cc4)cc23)c1F — inhibition (enzyme activity; inhibitor; 1 µM): < 10%
Cn1c2c(Cl)c(Cl)ccc2c2cn[nH]c(=O)c21 — ΔTm (thermal stability; DSF; 10 µM): 0 °C
CNC(=O)Nc1ccc2c(c1)[C@@]1(CC2)OC(=O)N(CC(=O)N(Cc2ccc(F)cc2)[C@@H](C)C(F)(F)F)C1=O — remaining binding (cell-free assay; competition with immobilised ligand; 1 µM): 97%
Cn1c2c(Cl)c(Cl)ccc2c2cc[nH]c(=O)c21 — ΔTm (thermal stability; DSF; 10 µM): -0.4 °C
CC(C)(C)C(=O)c1sc(NC2CCCCC2)nc1N — remaining activity (enzyme activity; inhibitor; 10 µM): 102%
CNC(=O)c1cc(Oc2ccc(NC(=O)Nc3ccc(Cl)c(C(F)(F)F)c3)cc2)ccn1 — inhibition (enzyme activity; inhibitor; 10 µM): 56%
O=C1NC(=O)c2cc(Nc3ccc(F)cc3)c(Nc3ccc(F)cc3)cc21 — remaining signal (cell-free assay; 0.5 µM): 99.4%
Cn1c2c(c3ccc(Cl)c(Cl)c31)C(C#N)C(C)(C)NC2=O (stereo not drawn) — ΔTm (thermal stability; DSF; 10 µM): 1.4 °C
CCN(CC)CCNC(=O)c1c(C)[nH]c(/C=C2\C(=O)Nc3ccc(F)cc32)c1C — inhibition (enzyme activity; inhibitor; 0.3 µM): -17%
N#Cc1ccc(Nc2ccc3[nH]c(=O)[nH]c3c2)c(Cl)c1 — remaining binding (cell-free assay; competition with immobilised ligand; 1 µM): 100%
CCCOc1ccc(OC)c(F)c1C(=O)c1ccc(C(=O)N[C@@H]2CNC[C@H]2NC(=O)c2ccc3[nH]ncc3c2)cc1 — remaining activity (enzyme activity; inhibitor; 10 µM): 93%
Cc1ccc(NC(=O)c2ccc(C)c(C(F)(F)F)c2)cc1C#Cc1nn(C2CCC(O)CC2)c2ncnc(N)c12 (stereo not drawn) — remaining signal (cell-free assay; 10 µM): 80%
